Measurements from article PMC9237582 (Asian Journal of Pharmaceutical Sciences, 2022).

Columns and labels:
[1] = tested on: NIH-3T3 cells; experiment: Scratch test, TGF-β1-induced cell migration; type: cell-based, mouse; details: TGF-β1 5 ng/ml, 48 h; vs TGF-β1 group
Summary of the method: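 NIH-3T3 fibroblasts were seeded in 12-well format, cultured 24 h, then scratched. After 24 h synchronisation, TGF-β1 (5 ng/ml) was added with test compound, SB431542 or a reference drug, and incubated 48 h. Wounds were photographed under an inverted microscope at 0, 24 and 48 h after drug addition.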

[2] = tested on: NIH-3T3 mouse embryonic fibroblasts; experiment: MTT assay; type: cell-based; details: NIH3T3, 48 h
Summary of the method: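 NIH-3T3 cells were grown in high-glucose DMEM with 10% FBS and penicillin/streptomycin at 37 °C, 5% CO2, in 96-well format. Test compound was given at 25–200 µg/ml and a reference drug at 0.25–10 µM, for 48 h. MTT (5 mg/ml) was added for 4 h, dissolved in DMSO, and absorbance read at 490 nm.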

[3] = tested on: bleomycin-induced rat model of IPF; experiment: Preliminary pharmacodynamics in bleomycin-induced rat model of IPF; type: in vivo; details: Day 29, vs bleo group; same dosing
Summary of the method: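 Male Sprague–Dawley rats under chloral hydrate anaesthesia received intratracheal bleomycin (5 mg/kg in 0.1 ml saline), then were held upright and rotated 5 min; controls got saline. From day 1, test powder was insufflated at 10 mg/kg as Sal B once daily for 28 d. Comparators: same dose iv, reference drug intragastric 31.5 mg/kg, or air. On day 29, right lung lavaged (3× cold saline); left lung stored −80 °C for Hyp.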

[4] = Lung tissue distribution study; type: in vivo, rat
Summary of the method: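 Male Sprague–Dawley rats (200 ± 20 g), fasted 12 h. Dose 10 mg/kg as Sal B, given either as dry powder or as iv solution. Powder was insufflated intratracheally under chloral hydrate anaesthesia (three 1.5 ml air pushes). Lungs were collected at 0.033–12 h (9 time points, n = 3 each) and homogenised 1:5 (g/ml) in iced saline. Homogenates were processed as for plasma and quantified by UPLC-MS/MS.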

[5] = Preliminary pharmacokinetic study in plasma; type: in vivo, rat
Summary of the method: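 Male Sprague–Dawley rats (200 ± 20 g, n = 6/group). Dose 10 mg/kg as Sal B, by intratracheal powder insufflation or iv solution. Suborbital blood was taken into heparin at 0.033–12 h, and plasma was spun 10 min at 4 °C. Ascorbic acid, internal standard and HCl were added, then ethyl acetate extraction. Dried extract was reconstituted in methanol-water 80:20 for UPLC-MS/MS; parameters came from concentration-time data.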

[6] = cited from earlier work
[7] = Sal B in rat lung tissue, 10 mg/kg as Sal B, iv solution or pulmonary DPI, n = 3
[8] = male, Sprague-Dawley, rat, lung tissue, iv, 10 mg/kg
[9] = Sal B in rat plasma, 10 mg/kg as Sal B, iv solution or pulmonary DPI, n = 6
[10] = male, Sprague-Dawley, rat, plasma, iv, 10 mg/kg

NC(=O)c1ccc(-c2nc(-c3ccc4c(c3)OCO4)c(-c3ccccn3)[nH]2)cc1 [SB431542]
effect on TGF-β1-induced cell migration [1]: significantly inhibited

COC(=O)c1ccc2c(c1)NC(=O)/C2=C(\Nc1ccc(N(C)C(=O)CN2CCN(C)CC2)cc1)c1ccccc1 [nidanib, nintedanib, reference compound]
concentration with no significant effect on cell viability [2]: < 1000 nM | effect on TGF-β1-induced cell migration [1]: significantly inhibited the migration of NIH-3T3 cells in a concentration dependent manner | Hyp content in lung tissue homogenate [3]: significantly lower | IFN-γ content in BALF [3]: significantly increased(P < 0.01) | IL-1β content in BALF [3]: significantly decreased | IL-4 content in BALF [3]: significantly decreased | IL-6 content in BALF [3]: significantly decreased | IL-18 content in BALF [3]: significantly decreased | MDA content in lung tissue homogenate [3]: significantly reduced | SOD activity in lung tissue homogenate [3]: increased significantly | TGF-β1 protein content in BALF [3]: significantly decreased | serum MPO content [3]: significantly reduced

O=C(/C=C/c1ccc(O)c2c1[C@H](C(=O)O[C@H](Cc1ccc(O)c(O)c1)C(=O)O)[C@@H](c1ccc(O)c(O)c1)O2)O[C@H](Cc1ccc(O)c(O)c1)C(=O)O [Sal B, Salvianolic acid B]
AUC0-∞ [4, 7]: 1898.5 ± 134.03 ng·h/g | Cmax [4, 7]: 13,150.38±619.02 ng/g | Lz [4, 7]: 0.77 ± 0.04 h⁻¹ | Cmax [4, 8]: 13200 ng/g | MRT [4, 8]: 11.4 min | Tmax [4, 8]: 1.98 min | half-life [4, 8]: 54 ± 3 min | Cl/F [5, 9]: 41.5 ± 7.83 mL/min/kg | Lz (elimination of phase slope) [5, 9]: 0.45 ± 0.07 h⁻¹ | Vz/F [5, 9]: 5.62 ± 1.47 L/kg | AUC(0-inf) [5, 10]: 6550 ± 1490 ng·h/mL | Cmax [5, 10]: 16400 ng/mL | MRT [5, 10]: 49.8 ± 6 min | Tmax [5, 10]: 1.98 min | half-life [5, 10]: 93.6 ± 16.8 min | absolute bioavailability of Sal B in previous studies [6]: 19.15%±7.44% | Hyp content in lung tissue homogenate [3]: significantly lower | IFN-γ content in BALF [3]: not significantly different | IL-1β content in BALF [3]: significantly decreased | IL-4 content in BALF [3]: not significantly different | IL-6 content in BALF [3]: significantly decreased | IL-18 content in BALF [3]: significantly decreased | MDA content in lung tissue homogenate [3]: significantly reduced | SOD activity in lung tissue homogenate [3]: increased significantly | TGF-β1 protein content in BALF [3]: significantly decreased | serum MPO content [3]: significantly reduced
